# From PubChem BioAssay
# Hits are enriched below; roughly 4.2% of the tested compounds scored in any of these assays.
# KCC2 mod: KCC2 cotransporter modulators, thallium flux, primary screen, cell-based, HEK293 KCC2, FluoZin-2 fluorescence, MLSMR | KCC2 cells, thallium flux FluoZin-2 fluorescence | Solute carrier family 12 member 5 (Homo sapiens), Q9H2X9 | 2.2% of 190,000 active | AID 1456, 2008 | B-score of Tl+ flux slope (higher = more flux/activation; lower = inhibition) at 10 µM;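 active means thallium flux slope and its plate-corrected score both differing from the plate sample mean at a set confidence after two filtering rounds, in either direction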;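 further: slope of fluorescence scaled to starting intensity during 10 to 20 s after thallium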
# hERG protect: hERG rescue from dofetilide block, primary screen, cell-based, CHO-hERG, FluxOR thallium flux, dofetilide IC70; Voltage-gated inwardly rectifying potassium channel KCNH2 (Homo sapiens), Q12809; dofetilide IC70 present; activation (rescue from dofetilide block), less the hit threshold, % at 10 µM; 0.51% of 310,000 active; AID 1511, 2009;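 active means activation above the mean of controls blocked by dofetilide plus 5 SD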;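 further: thallium influx through hERG after potassium depolarization seen as dye fluorescence rise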
# KCNQ1 pot: potentiators or activators of KCNQ1 channel, primary screen, cell-based, thallium flux, high-throughput | CHO-K1 KCNQ1, thallium flux FluxOR fluorescence; hits give high values | 0.35% of 310,000 active | Potassium voltage-gated channel subfamily KQT member 1 (Homo sapiens), P51787 | B-score at 10 µM;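 active means fluorescence ratio B-score, a plate-corrected score, at least three library SD, with initial intensity B-score within 5 SD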
#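 System: CHO-K1 cells stably expressing KCNQ1 / Medium: assay buffer for compound exposure, DMSO matched across wells / Reagent: thallium- and potassium-containing depolarizing buffer / Compound: one concentration, matched DMSO / Incubation: 20 min compound pretreatment at room temperature / Measured by: kinetic FluxOR fluorescence, 10 s baseline plus 110 s post-stimulus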
# SUMO Mot1 rescue: yeast Mot1-301 growth rescue at high temperature, primary screen, SUMOylation pathway inhibitor project, S. cerevisiae, ATP luminescence, 38.5C. S. cerevisiae Mot1-301 growth rescue; percent above DMSO median, 100 means doubled. growth rescue, % at 18.8 µM. 1% of 320,000 active;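 active means every valid replicate shows activation above 250% relative to neutral control wells; inactive means the rest, any valid replicate at or below 250%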;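 further: OY570 slx delta 5 strain wells were the positive control but not used for scaling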
# AI-2 QS modul: Vibrio harveyi AI-2 quorum sensing modulators, primary screen, JMH597 strain, luminescence/OD600 ratio. Vibrio harveyi JMH597 AI-2 luminescence/OD600 ratio, 9 h; hits give low values; strain lacks LuxN and CqsS sensors; 0 = neutral-control median. activity change, % at 7.5 µM. 0.4% of 300,000 active. AID 2094, 2009; in the data active means activity change below about -75%, passing the limit was not always enough;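 further: luminescence divided by OD600 gain over 9 h not by final OD600 alone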
# KCNQ1 block: inhibitors of human KCNQ1 channel, primary screen, cell-based, thallium flux, high-throughput; Potassium voltage-gated channel subfamily KQT member 1 (Homo sapiens), P51787; CHO-K1 KCNQ1, FluxOR thallium flux fluorescence; hits give high values; B-score at 10 µM; 1.3% of 310,000 active; AID 2642, 2010;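 active means compounds whose thallium flux B-score, printed positive for inhibition, exceeds three library SD while starting fluorescence stays within three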;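 further: channel opened by potassium depolarization with thallium stimulus after 20 min compound exposure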
# KCNQ1 block val: KCNQ1 potassium channel inhibitors, confirmation, cell-based, Tl flux, duplicate. AID 588353, 2011. 93% of 1,600 active. shares compounds with KCNQ1 block. inhibition, % at 10 µM. KCNQ1 cell line, FluxOR thallium flux fluorescence;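 active means primary screen active, with duplicate mean exceeding buffer control mean plus 3 SD of buffer wells, cut at about 28% in these data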;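 further: 0% = buffer control ratio and 100% = XE991 inhibitor control ratio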
# CHO KCNQ1 ctr: thallium flux effects in parental CHO cells, counter-screen for KCNQ1 inhibitor project, cell-based, Tl flux; shares compounds with KCNQ1 block; parental CHO-K1, FluxOR thallium flux fluorescence ratio; hits give low values; zero means no signal rise above baseline; fluorescence ratio (Tl flux) at 10 µM; 21% of 1,600 active; AID 588366, 2011;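 active means mean of duplicate thallium-flux fluorescence ratios in parental host cells more than 5 SD below the buffer control mean, cut at about 0.38 in these data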;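 further: ratio is peak minus minimum fluorescence divided by baseline fluorescence; actives read low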
# KCNQ1 ephys val: KCNQ1 channel inhibitors, confirmation, orthogonal assay, cell-based, automated electrophysiology | shares compounds with KCNQ1 block | KCNQ1-CHO cells, automated patch clamp current | calls only at 10 µM | 20% of 490 active | AID 624120, 2012;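 active means KCNQ1 current drop exceeding 3 SD of negative control wells, seen in both duplicate runs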;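 further: steady state current during a 2 s step from -80 to +40 mV; negative values mean current inhibition and positive values mean potentiation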
# KCNQ2 inh: KCNQ2 channel inhibition, selectivity assay for KCNQ1 inhibitor project, cell-based; 71% of 1,600 active; shares compounds with KCNQ1 block; KCNQ2 cells, FluxOR thallium flux fluorescence; inhibition, % at 10 µM;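 active means mean percent inhibition of the KCNQ2 thallium signal more than 5 SD above the buffer-only control wells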;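 further: KCNQ2 expressed in CHO cells; 0% = buffer control wells and 100% = XE-991 inhibitor control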
# KCNQ1-KCNE1 inh: KCNQ1/KCNE1 channel inhibition, selectivity assay for KCNQ1 inhibitor project, CHO-K1 cells, thallium flux, FluxOR. shares compounds with KCNQ1 block. FluxOR thallium flux fluorescence. inhibition, % at 10 µM. 77% of 1,600 active. AID 652147, 2013;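 active means mean percent inhibition of duplicate wells above the buffer-only control mean plus 3 SD of those controls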;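 further: 0% = buffer only wells and 100% = XE-991 inhibitor control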
# The depositor's hits bear a star; i = inactive; / = no result shown; + = active, no number.
SMILES,KCC2 mod,hERG protect,KCNQ1 pot,SUMO Mot1 rescue,AI-2 QS modul,KCNQ1 block,KCNQ1 block val,CHO KCNQ1 ctr,KCNQ2 inh,KCNQ1-KCNE1 inh,others
Cc1ccccc1NC(=O)CCC(=O)OCCCC(F)(F)C(F)(F)F,0.347,-7.3,i,54.5,20.2,i,/,/,/,/,
CCCCOc1cccc(C2C(C(=O)c3ccc(C)o3)=C(O)C(=O)N2c2nnc(C)s2)c1 (stereo not given),/,-11.8,i,/,47.8,9*,146.5*,0.345*,104.7%*,i,
COc1ccc(N=C2NC(=O)S/C2=C\c2ccc(N(C)C)cc2)cc1,-0.675,-15.3,i,-26.6,16.6,7*,60.5*,0.376*,66.3%*,105.5%*,
Cc1csc2ncnc(N3CCN(S(=O)(=O)c4cccc(C(F)(F)F)c4)CC3)c12,/,-12.7,i,-15.7,11.2,19*,134.0*,0.425,113.0%*,129.5%*,KCNQ1 ephys val=i
Cc1nn(-c2ccccc2)c2nc(C(F)(F)F)[nH]c(=O)c12,-0.468,-1.1,i,-13.2,12.6,i,/,/,/,/,
COc1ccc(N(CC(O)Cn2c3ccccc3c3ccccc32)S(=O)(=O)c2ccccc2)cc1 (stereo not given),1.15,-8.4,i,-0.1,17.2,11*,107.0*,0.474,i,148.5%*,KCNQ1 ephys val=i
CCNS(=O)(=O)c1ccc2c(c1)NCC2,-3.23,-2.8,i,9.1,-3.1,i,/,/,/,/,
O=C(CN(C(=O)CNC(=O)c1ccco1)c1ccc(F)cc1)NC1CCCCC1,/,-8.8,i,-8.4,/,i,/,/,/,/,
Cc1ccc(NC(=S)NCc2ccc3c(c2)OCO3)cc1,-0.716,-7.2,i,172.0,-3.7,i,/,/,/,/,
CCOC(=O)C(C(=O)OCC)N(C#N)c1nc(SC)nc(N(C)C)n1,/,-4.5,i,210.9,-0.3,i,/,/,/,/,
COc1ccc(S(=O)(=O)N2c3ccccc3OCC2c2ccccc2)cc1 (stereo not given),-0.509,-3.9,i,127.3,22.1,8*,77.5*,0.38*,78.0%*,96.5%*,
O=C(CNCc1ccccc1Cl)Nc1ccccc1N1CCCCC1,/,-35.4,i,76.9,18.9,7*,96.0*,0.404,115.0%*,109.0%*,KCNQ1 ephys val=+
